Data as given in ChEMBL document CHEMBL3108713, “Identification of ML251, a Potent Inhibitor of T. brucei and T. cruzi Phosphofructokinase” (ACS Med Chem Lett, 2014).

Experiments:
[1] = target: T1, ATP-dependent 6-phosphofructokinase (Trypanosoma brucei, UniProt O15648); test: Inhibition of Trypanosoma brucei PFK-mediated ADP production using ATP/fructose-6-phosphate as substrate by luciferase based luminescence assay
T1 sequence (O15648 whole entry): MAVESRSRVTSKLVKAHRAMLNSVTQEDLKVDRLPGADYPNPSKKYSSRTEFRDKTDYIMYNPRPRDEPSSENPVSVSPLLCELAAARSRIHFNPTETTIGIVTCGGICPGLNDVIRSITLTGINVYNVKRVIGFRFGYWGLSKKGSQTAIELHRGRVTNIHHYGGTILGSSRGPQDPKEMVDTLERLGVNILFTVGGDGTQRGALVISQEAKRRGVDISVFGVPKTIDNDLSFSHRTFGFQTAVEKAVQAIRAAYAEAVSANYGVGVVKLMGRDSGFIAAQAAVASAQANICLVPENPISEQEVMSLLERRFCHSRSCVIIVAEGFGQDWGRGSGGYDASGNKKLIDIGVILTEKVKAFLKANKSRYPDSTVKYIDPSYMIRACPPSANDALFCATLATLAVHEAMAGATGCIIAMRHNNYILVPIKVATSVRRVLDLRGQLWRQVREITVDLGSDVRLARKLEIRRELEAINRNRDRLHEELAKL
How it was run: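 Recombinant enzyme; ADP formed by PFK detected with modified luciferase (ADP-Glo) luminescent end-point in 1536-well format.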

[2] = target: T2, ATP-dependent 6-phosphofructokinase (Trypanosoma cruzi, UniProt Q4E657); test: Inhibition of Trypanosoma cruzi PFK
T2 sequence (Q4E657 whole entry): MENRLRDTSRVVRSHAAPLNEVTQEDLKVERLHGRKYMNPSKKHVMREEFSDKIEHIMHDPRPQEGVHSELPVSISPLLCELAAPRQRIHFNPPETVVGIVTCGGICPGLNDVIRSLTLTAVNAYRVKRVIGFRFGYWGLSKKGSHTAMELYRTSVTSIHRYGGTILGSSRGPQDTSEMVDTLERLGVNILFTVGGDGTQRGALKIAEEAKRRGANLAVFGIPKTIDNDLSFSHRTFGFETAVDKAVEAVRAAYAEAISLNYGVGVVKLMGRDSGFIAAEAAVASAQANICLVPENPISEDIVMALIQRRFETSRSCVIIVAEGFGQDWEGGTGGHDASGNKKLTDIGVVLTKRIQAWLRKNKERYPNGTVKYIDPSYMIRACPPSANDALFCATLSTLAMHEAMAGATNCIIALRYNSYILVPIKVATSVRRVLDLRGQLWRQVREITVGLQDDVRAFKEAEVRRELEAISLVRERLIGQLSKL

[3] = target: T3, ATP-dependent 6-phosphofructokinase (Trypanosoma brucei) (UniProt O15648); test: Inhibition of Trypanosoma brucei PFK-mediated ADP production using ATP/fructose-6-phosphate as substrate at 57 uM by luciferase based luminescence assay
T3 sequence (whole entry): T1 sequence (O15648 whole entry)
How it was run: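 Recombinant T. brucei PFK; ADP formed by the enzyme is converted to a luminescent signal by a modified luciferase ADP-Glo detection, read at end point.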

[4] = target: T4, ATP-dependent 6-phosphofructokinase (Trypanosoma cruzi) (UniProt Q4E657); test: Inhibition of Trypanosoma cruzi PFK at 57 uM
T4 sequence (whole entry): T2 sequence (Q4E657 whole entry)
How it was run: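 PFK activity is measured by coupling ADP production to ADP-Glo luciferase luminescence at end point. Percent inhibition is recorded at 57 μM, the highest concentration of the dose series, with at least 3 separate experiments averaged.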

SMILES | IC50 [1] [µM] | IC50 [2] [µM] | inhibition [3] [%] | inhibition [4] [%]
Cc1cc(NS(=O)(=O)c2ccc(NC(=O)CCc3ccc(Cl)c(Cl)c3)cc2)no1 | 5.17 | 6.51 | > 80 | > 80
O=C(Cc1ccc(Cl)c(Cl)c1)Nc1ccc(S(=O)(=O)Nc2nncs2)cc1 | 0.112 | 0.052 | > 80 | > 80
O=C(Cc1ccc(Cl)c(Cl)c1)Nc1ccc(S(=O)(=O)Nc2cncnc2)cc1 | 0.82 | 0.73 | > 80 | > 80
Cc1cc(NS(=O)(=O)c2ccc(NC(=O)Cc3ccc(Cl)cc3)cc2)no1 | 1.83 | 1.46 | > 80 | > 80
Cc1cc(NC(=O)c2csc(NC(=O)Cc3ccc(Cl)c(Cl)c3)n2)no1 | > 57 | > 57 |  | 
O=C(Cc1ccc(Cl)c(Cl)c1)Nc1ccc(S(=O)(=O)O)cc1 | 0.65 | 0.46 | > 80 | > 80
Cc1cc(NS(=O)(=O)c2ccc(NS(=O)(=O)Cc3ccc(Cl)c(Cl)c3)cc2)no1 | 37 | > 57 | > 80 | 
Cc1cc(NS(=O)(=O)c2ccc(NC(=O)c3ccc(Cl)c(Cl)c3)cc2)no1 | 14.6 | 20.6 | > 80 | > 80
Cc1cc(NS(=O)(=O)c2ccc(NC(=O)Cc3ccc(Cl)cc3Cl)cc2)no1 | 4.61 | 14.6 | > 80 | > 80
Cc1cc(NS(=O)(=O)c2ccc(NC(=O)Cc3cccc(Cl)c3)cc2)no1 | 7.3 | 2.59 | > 80 | > 80
Cc1cc(NS(=O)(=O)c2ccc(NC(=O)Cc3ccc(F)c(Cl)c3)cc2)no1 | 0.73 | 0.46 | > 80 | > 80
Cc1cc(NS(=O)(=O)c2ccc(NC(=O)Cc3ccc(Cl)c(C(F)(F)F)c3)cc2)no1 | 0.68 | 0.92 | > 80 | > 80
Cc1cc(NS(=O)(=O)c2ccc(NC(=O)C(C)(C)c3ccc(Cl)c(Cl)c3)cc2)no1 | 36.6 | 36.5 | > 80 | > 80
O=C(Cc1ccc(Cl)c(Cl)c1)Nc1ccc(S(=O)(=O)Nc2cccc(C(=O)O)c2)cc1 | 0.26 | 0.58 | > 80 | > 80
Cc1cc(NS(=O)(=O)c2ccc(NC(=O)Cc3ccc4ccccc4c3)cc2)no1 | 6.51 | 1.83 | > 80 | > 80
CCOC(=O)c1cccc(NS(=O)(=O)c2ccc(NC(=O)Cc3ccc(Cl)c(Cl)c3)cc2)c1 | > 57 | > 57 |  | 
O=C(Cc1ccc(Cl)c(Cl)c1)Nc1ccc(S(=O)(=O)Nc2cc[nH]n2)cc1 | 0.52 | 0.73 | > 80 | > 80
Cc1cc(NS(=O)(=O)C2CCN(C(=O)Cc3ccc(Cl)c(Cl)c3)CC2)no1 | 33 | 13 | > 80 | > 80
Cc1cc(NS(=O)(=O)CCNC(=O)Cc2ccc(Cl)c(Cl)c2)no1 | 32.6 | 16.3 | > 80 | > 80
Cc1cc(NS(=O)(=O)c2ccc(NC(=O)Cc3ccc(Cl)c(F)c3)cc2)no1 | 0.7 | 0.65 | > 80 | > 80
Cc1cc(NS(=O)(=O)c2ccc(NC(=O)Cc3ccc(Cl)c(Cl)c3)cc2)n(C)n1 | 2.31 | 1.16 | > 80 | > 80
Cc1cc(NS(=O)(=O)c2ccc(NCCc3ccc(Cl)c(Cl)c3)cc2)no1 | 6 | 16.3 | > 80 | > 80
O=C(Cc1ccc(F)c(Cl)c1)Nc1ccc(S(=O)(=O)Nc2nccs2)cc1 | 0.024 | 0.12 | > 80 | > 80
CN(C)c1cccc(NS(=O)(=O)c2ccc(NC(=O)Cc3ccc(Cl)c(Cl)c3)cc2)c1 | 5.8 | 11.6 | > 80 | > 80

Continued, values first:

IC50 [1] [µM] | IC50 [2] [µM] | inhibition [3] [%] | inhibition [4] [%] | SMILES
0.16 | 0.29 | > 80 | > 80 | O=C(Cc1ccc(Cl)c(Cl)c1)Nc1ccc(S(=O)(=O)Nc2ccc(C(=O)O)cc2)cc1
6.51 | 1.3 | > 80 | > 80 | Cc1cc(NS(=O)(=O)c2ccc(N(C)C(=O)Cc3ccc(Cl)c(Cl)c3)cc2)no1
2.59 | 3.26 | > 80 | > 80 | Cc1cc(NS(=O)(=O)Cc2ccc(NC(=O)Cc3ccc(Cl)c(Cl)c3)cc2)no1
16.3 | 16.3 | > 80 | > 80 | Cc1cc(NS(=O)(=O)c2cccc(NC(=O)Cc3ccc(Cl)c(Cl)c3)c2)no1
5.16 | 2.91 | > 80 | > 80 | Cc1cc(NS(=O)(=O)c2ccc(C(=O)NCc3ccc(Cl)c(Cl)c3)cc2)no1
> 57 | 20.6 |  | > 80 | COc1ccc(CC(=O)Nc2ccc(S(=O)(=O)Nc3cc(C)on3)cc2)cc1C
0.079 | 0.041 | > 80 | > 80 | O=C(Cc1ccc(Cl)c(Cl)c1)Nc1ccc(S(=O)(=O)Nc2nccs2)cc1
2.91 | 2.06 | > 80 | > 80 | Cc1cc(N(C)S(=O)(=O)c2ccc(NC(=O)Cc3ccc(Cl)c(Cl)c3)cc2)no1
1.46 | 1.63 | > 80 | > 80 | O=C(Cc1ccc(Cl)c(Cl)c1)Nc1ccc(S(=O)(=O)Nc2cccc(O)c2)cc1
5.8 | 4.6 | > 80 | > 80 | Cc1cc(NS(=O)(=O)c2ccc(NC(=O)Cc3ccc(C)c(F)c3)cc2)no1
18.3 | 6.5 | > 80 | > 80 | Cc1cc(NS(=O)(=O)c2ccc(NC(=O)Cc3ccc(C)c(C)c3)cc2)no1
> 57 | > 57 |  |  | Cc1cc(NC(=O)c2ccc(NC(=O)Cc3ccc(Cl)c(Cl)c3)cc2)no1
> 57 | > 57 |  |  | COc1ccc(CC(=O)Nc2ccc(S(=O)(=O)Nc3cc(C)on3)cc2)cc1OC
16.3 | 16.3 | > 80 | > 80 | O=C(Cc1ccc(Cl)c(Cl)c1)Nc1ccc(S(=O)(=O)Nc2ccccc2)cc1
36.6 | 20.6 | > 80 | > 80 | Cc1cc(NS(=O)(=O)c2ccc(NC(=O)Cc3ccccc3)cc2)no1
3 |  |  |  | Cc1ccc(C(=O)Nc2ccc(S(=O)(=O)O)c3cc(S(=O)(=O)O)cc(S(=O)(=O)O)c23)cc1NC(=O)c1cccc(NC(=O)Nc2cccc(C(=O)Nc3cc(C(=O)Nc4ccc(S(=O)(=O)O)c5cc(S(=O)(=O)O)cc(S(=O)(=O)O)c45)ccc3C)c2)c1 [SURAMIN]
